These results are taken from ChEMBL document CHEMBL1134682, “A novel series of 2,6,7-substituted 2,3-dihydro-1,4-benzodioxin and 2,6,7-substituted 1,4-benzodioxin derivatives as lipid peroxidation inhibitors. Structure-activity relationships for high inhibition of human low-density lipoprotein peroxidation” (J Med Chem, 2001).

The species named for assay [1] is Homo sapiens. Briefly: Tested for the activity ratio versus probucol. It is filed as functional. The essentials: (§1)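 Human LDL was isolated by ultracentrifugation (1.019 < d < 1.063) from pooled EDTA (0.04%) plasma of healthy normolipidemic donors. Oxidation was driven by Cu²⁺ for 3 h at 37 °C, with compounds in DMSO added just before. TBARS was read by the Yagi method as MDA equivalents. Ten concentrations from 10⁻⁷ to 10⁻³ M were run in duplicate, with IC50 by linear regression. A ratio versus probucol corrected for LDL batch.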

The species entered for assay [2] is Homo sapiens. Put plainly: Concentration inhibiting 50% of the copper induced lipid peroxidation determined using the thiobarbituric acid reactive substance and expressed as an MDA equivalent. It is filed as functional. The method, boiled down: as §1
The subject of assay [3] is Mus musculus. Briefly: Compound was tested for change in the total cholesterol after (po) administration of 100 mg/kg in mice. It is filed as functional. The essentials: (§2)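 Groups of six mice were made hypercholesterolaemic by a high-cholesterol, cholic-acid diet for 7 days. Compound was dosed po, half on day 6 and half on day 7, then mice were fasted overnight without food or water. Serum total cholesterol and heparin-precipitated LDL-VLDL were compared with hypercholesterolaemic controls.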

Assay [4] deals with Mus musculus. Put plainly: Compound was tested for the time before the first gasps after ip administration of 1 mg/kg in hypoxia test. It is filed as functional. The following applies: route intraperitoneal. The method, boiled down:
(§3)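 Male Swiss CD1 mice (25–30 g) were housed 1 week at 20–22 °C, 55% humidity, 12/12 light cycle. Compound was given ip 30 min before placing each mouse in a small box flushed with 96% N₂/4% O₂ at 12 L/min. Read-out was the time until the first gasps. Vincamine was the reference.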

Assay [5] relates to Mus musculus. Briefly: Compound was tested for the time before the first gasps after ip administration of 2.5 mg/kg in hypoxia test. Particulars: route intraperitoneal. It is filed as functional. The method, boiled down:
as §3

Assay [6] has as its system Mus musculus. Put plainly: Compound was tested for change in the total cholesterol after (po) administration of 300 mg/kg in mice. It is filed as functional. The method, boiled down: as §2
The species named for the next assay is Rattus norvegicus. Briefly: Inhibitory concentration against KCl induced rat thoracic aorta contraction. It is filed as functional. The method, boiled down:
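Isolated rat aorta was contracted with hyperpotassic KCl (60 mM). Inhibition of contraction was measured over eight increasing concentrations (10⁻⁸ to 3 × 10⁻⁵ M), each in duplicate, on two preparations. IC50 came from the concentration–response curve by linear regression.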

The subject of assay [7] is Mus musculus. Put plainly: Compound was tested for change in the LDL-VLDL fraction after (po) administration of 300 mg/kg in mice. It is filed as functional. The method, boiled down: as §2
Assay [8] has as its system Mus musculus. Put plainly: Compound was tested for change in the LDL-VLDL fraction after (po) administration of 100 mg/kg in mice. It is filed as functional. The method, boiled down: as §2
Assay [9] deals with Mus musculus. Put plainly: Compound was tested for the time before the first gasps after ip administration of 20 mg/kg in hypoxia test. It is filed as functional. The following applies: route intraperitoneal. The method, boiled down: as §3
The species named for assay [10] is Homo sapiens. Put plainly: Compound was tested for the activity ratio versus probucol. It is filed as functional. The essentials:
as §1

Assay [11] is filed under the species Homo sapiens. Put plainly: Concentration inhibiting 50% of the copper induced lipid peroxidation determined using th e thiobarbituric acid reactive substance and expressed as an MDA equivalent. It is filed as functional. The essentials:
as §1

The species named for assay [12] is Homo sapiens. Briefly: Concentration inhibiting 50% of the copper induced lipid peroxidation determined using th e thiobarbituric acid reactive substance and expressed as an MDA equivalent; Peroxidant. It is filed as functional. The method, boiled down: as §1
Assay [13] concerns Mus musculus. Put plainly: Compound was tested for the time before the first gasps after ip administration of 2.5 mg/kg in hypoxia test; inactive. It is filed as functional, organism-based. Details: dose 2.5 mg/kg. The method, boiled down: as §3

Active and inactive are the calls of the source. No cut-off for these calls is given here.

On to `Nc1ccc2c(c1)OC=C(C(=O)N1CCN(C(c3ccc(F)cc3)c3ccc(F)cc3)CC1)O2`, for which the Ratio in the assay filed under Homo sapiens [1] is listed as 0.1. Moreover, the IC50 in the assay listed under Homo sapiens [2] stood at 35000 nM.
In the case of `O=C(C1=COc2ccc(O)cc2O1)N1CCN(C(c2ccc(F)cc2)c2ccc(F)cc2)CC1`, in the assay listed under Homo sapiens [1], the Ratio is recorded as 2.9. Moreover, the IC50 in the assay filed under Homo sapiens [2] came to 700 nM.
On to `Oc1ccc2c(c1)OC=C(CN1CCN(C(c3ccc(F)cc3)c3ccc(F)cc3)CC1)O2`, for which the Change is -33% with Mus musculus [3], -48% with Mus musculus [6], -52% in the assay with Mus musculus [7] and -35% in the assay on Mus musculus [8]. Further, the values for the Time with Mus musculus [4], in the assay with Mus musculus [5] and in the assay with Mus musculus [9] were 78 s, 65 s and 60 s, respectively. Also, in the assay filed under Homo sapiens [1], the Ratio turned out to be 5. For the same compound, the IC50 in the assay filed under Rattus norvegicus amounted to 570 nM; in the assay filed under Homo sapiens [2], 1000 nM.
As to `O=C(C1COc2ccc(O)cc2O1)N1CCN(C(c2ccc(F)cc2)c2ccc(F)cc2)CC1` (configuration not stated), the Ratio in the assay filed under Homo sapiens [1] is recorded as 10. Further, the figures for the IC50 in the assay filed under Rattus norvegicus and in the assay filed under Homo sapiens [2] were 2200 nM and 200 nM, respectively.
Regarding `CCCCN(C(=O)C1=COc2ccc(O)cc2O1)c1ccccc1`, in the assay listed under Homo sapiens [1], the Ratio was 2. The IC50 in the assay listed under Homo sapiens [2] came out at 400 nM.
The matching figures for `Oc1ccc2c(c1)OC=C(C(=S)N1CCN(C(c3ccc(F)cc3)c3ccc(F)cc3)CC1)O2`: 0.5 and 9000 nM.
On to `O=C(C1=COc2ccccc2O1)N1CCN(C(c2ccc(F)cc2)c2ccc(F)cc2)CC1`, for which, in the assay filed under Rattus norvegicus, the IC50 was found to be 1800 nM.
`COc1ccc(CN2CCN(C(=O)C3=COc4ccc(O)cc4O3)CC2)c(OC)c1OC`: in the assay filed under Homo sapiens [1], the Ratio came to 1.7. Also, the IC50 in the assay listed under Homo sapiens [2] turned out to be 3000 nM.
The matching figures for `Oc1ccc2c(c1)OC=C(CN1CCC(=C(c3ccc(F)cc3)c3ccc(F)cc3)CC1)O2`: >45 and < 100 nM.
The matching figures for `COc1ccc(CN2CCN(C(=O)C3COc4ccc(O)cc4O3)CC2)c(OC)c1OC` (configuration not stated): 3 and 1700 nM.
In the assay listed under Rattus norvegicus, `Fc1ccc(C(c2ccc(F)cc2)N2CCN(C/C=C/c3ccccc3)CC2)cc1` [FLUNARIZINE] gave an IC50 of 270 nM.
Regarding `O=C(Nc1ccccc1)C1=COc2ccc(O)cc2O1`, in the assay filed under Homo sapiens [10], the Ratio amounted to 4. Moreover, the IC50 in the assay listed under Homo sapiens [11] stood at 500 nM.
`O=C(Oc1ccc2c(c1)OC=C(C(=O)N1CCN(C(c3ccc(F)cc3)c3ccc(F)cc3)CC1)O2)c1cccnc1`: the IC50 entry in the assay filed under Homo sapiens [12] is “Peroxidant”.
As for `O=C(C1COc2cc(O)ccc2O1)N1CCN(C(c2ccc(F)cc2)c2ccc(F)cc2)CC1` (configuration not stated), the Ratio in the assay filed under Homo sapiens [1] worked out at 1.7. Also, the IC50 in the assay filed under Rattus norvegicus and in the assay filed under Homo sapiens [2] was 3000 nM throughout.
Regarding `COc1ccc2c(c1)OC=C(C(=O)N1CCN(C(c3ccc(F)cc3)c3ccc(F)cc3)CC1)O2`, in the assay filed under Homo sapiens [1], the Ratio is <0.005. Moreover, the IC50 in the assay filed under Homo sapiens [2] was > 100000 nM.
Consider `CC(C)(C)c1cc2c(cc1O)OC=C(C(=O)N1CCN(C(c3ccc(F)cc3)c3ccc(F)cc3)CC1)O2`, for which the Ratio in the assay listed under Homo sapiens [1] is 5. In addition, the IC50 was found to be 3100 nM in the assay listed under Rattus norvegicus and 1000 nM in the assay filed under Homo sapiens [2].
In the case of `O=C(C1=COc2cc(O)ccc2O1)N1CCC(=C(c2ccc(F)cc2)c2ccc(F)cc2)CC1`, in the assay filed under Homo sapiens [1], the Ratio is 2. In the assay listed under Homo sapiens [2], the IC50 worked out at 500 nM.
With `O=C(C1=COc2cc(O)ccc2O1)N1CCN(C(c2ccc(F)cc2)c2ccc(F)cc2)CC1`, the Time came to 55 s in the assay on Mus musculus [4], 108 s in the assay with Mus musculus [5] and 67 s in the assay with Mus musculus [9]. In addition, the Change with Mus musculus [6] is -7%. In addition, in the assay filed under Homo sapiens [1], the Ratio is on record as >45. The IC50 in the assay listed under Rattus norvegicus is 560 nM; in the assay listed under Homo sapiens [2], < 100 nM.
For `CCCCN(C(=O)C1=COc2cc(O)c(C(C)(C)C)cc2O1)c1ccccc1`, the Ratio in the assay filed under Homo sapiens [1] was determined as 5. In addition, the IC50 in the assay listed under Homo sapiens [2] came to 200 nM.
In the same order, the values of `CCCCN(C(=O)C1=COc2cc(O)ccc2O1)c1ccccc1` are 2 and 1000 nM.
With `CC(C)(Oc1ccc(CCNC(=O)c2ccc(Cl)cc2)cc1)C(=O)O` [BEZAFIBRATE], the Change in the assay with Mus musculus [3] was -25%; in the assay with Mus musculus [8], -20%.
For the compound `CC[C@]12CCCN3CCc4c(n(c5ccccc45)[C@@](O)(C(=O)OC)C1)[C@@H]32` [VINCAMINE], the IA result in the assay on Mus musculus [13] is “inactive”. The same compound showed a Time with Mus musculus [9] of 147 s.
